# How the values were obtained:
# [1] = melting temperature; fluorescence melt of hairpins on a sequencing array, two-state fit, raised by 9.35 °C to match UV melts; settings: sodium 0.088 M
# Outline: (§1)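 Two-state fits, bootstrapped, provided melting temperature and folding enthalpy from Cy3 fluorescence normalised to pre-quench Cy3 and to control constructs. Library hairpins with annealed Cy3 and quencher oligos were imaged on a sequenced MiSeq flow cell in 50 mM Na-HEPES pH 8.0, 25 mM NaCl, at 2.5 °C intervals up to 60 °C. Four replicates were combined with inverse-variance weighting. A 9.35 °C upward shift was applied to fitted temperatures to match UV melts.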
# [2] = folding enthalpy; higher = less favourable; fluorescence melt of hairpins on a sequencing array, two-state fit; settings: sodium 0.088 M
# Outline: as §1
Sequence,Tm [1],folding enthalpy [2]
GCAGAAGGAAACCTCTGC (((((.(....).))))),45.2 °C,-28.2 kcal/mol
GCAGACCGAAAGGTTGC (((.(((....)))))),53.5 °C,-28.9 kcal/mol
GCAGACGAAAGTCATGC ((((((....))).))),51 °C,-24.1 kcal/mol
GCAGACGAAAGTCCCTGC ((((((....)))..))),32.9 °C,-14.8 kcal/mol
GCAGACGAAAGTCGGTGC ((((((....)))..))),50.2 °C,-19.3 kcal/mol
GCAGACGAAAGTCGTGC ((((((....))).))),54.1 °C,-24.1 kcal/mol
GCAGACGAAAGTCGTTGC ((((((....)))..))),50.5 °C,-14.1 kcal/mol
GCAGACGAAAGTCTATGC ((((((....)))..))),45.8 °C,-14.9 kcal/mol
GCAGACGAAAGTCTGTGC ((((((....)))..))),61.3 °C,-22.2 kcal/mol
GCAGAGACGAAAGTCTGC (((..(((....)))))),51.7 °C,-19.6 kcal/mol
GCAGAGCGAAAGCAGTGC (((..((....))..))),45.8 °C,-15.1 kcal/mol
GCAGAGCGAAAGCCCAGC ((.(.((....)).).)),33 °C,-12.2 kcal/mol
GCAGAGCGAAAGCCTTGC (((..((....))..))),43.5 °C,-14.5 kcal/mol
GCAGAGCGAAAGCGCAGC ((.(.((....)).).)),59.6 °C,-19.6 kcal/mol
GCAGAGCGAAAGCGCCGC ((.(.((....)).).)),64 °C,-28.2 kcal/mol
GCAGAGCGAAAGCGGTGC (((..((....))..))),63.5 °C,-23.7 kcal/mol
GCAGAGCGAAAGCTTCGC ((..(((....)))..)),44.8 °C,-17.2 kcal/mol
GCAGAGGAAACTCTGC ((((((....)))))),65.8 °C,-35.2 kcal/mol
GCAGATCCGAAAGGATGC (((..(((....)))))),45.2 °C,-16.3 kcal/mol
GCAGATCGAAAGATTTGC (((.(((....))).))),52.1 °C,-43.6 kcal/mol
GCAGATGGAAACACCTGC ((((.((....)).)))),44.2 °C,-28.9 kcal/mol
GCAGATTCGAAAGAATGC (((..(((....)))))),36.3 °C,-13.9 kcal/mol
GCAGCCGAAAGGCAATGC ((((((....)))..))),52.1 °C,-17 kcal/mol

Sequence,Tm [1],folding enthalpy [2]
GCAGCCGAAAGGCAGTGC ((((((....)))..))),50.6 °C,-17.4 kcal/mol
GCAGCCGAAAGGCCATGC ((((((....)))..))),40.3 °C,-13.9 kcal/mol
GCAGCCGAAAGGCTCTGC ((((((....)))..))),46.3 °C,-12.2 kcal/mol
GCAGCCGGAAACAGCTGC (((((.(....).))))),55.7 °C,-40.9 kcal/mol
GCAGCCGGAAACGACTGC ((((.((....)).)))),56.6 °C,-43.5 kcal/mol
GCAGCCGGAAACGGCTAC (.(((((....))))).),45.9 °C,-11.3 kcal/mol
GCAGCCTCGAAAGAGTGC (((..(((....)))))),37 °C,-15.5 kcal/mol
GCAGCGCGAAAGCAATGC (((..((....))..))),54.9 °C,-25.3 kcal/mol
GCAGCGCGAAAGCACCGC ((.(.((....)).).)),41.3 °C,-21.5 kcal/mol
GCAGCGCGAAAGCCTTGC (((..((....))..))),40 °C,-12.4 kcal/mol
GCAGCGCGAAAGCGAAGC ((..(((....)))..)),57.5 °C,-18.7 kcal/mol
GCAGCGCGAAAGCTCGGC ((.(.((....)).).)),42.9 °C,-20.9 kcal/mol
GCAGCGGGAAACCACTGC ((((.((....)).)))),52.2 °C,-43.3 kcal/mol
GCAGCGGGAAACCGCCGC ((.((((....)))).)),55.2 °C,-18.6 kcal/mol
GCAGCTCGAAAGAGTGC (((.(((....)))))),51.4 °C,-30 kcal/mol
GCAGCTGGAAACGGCTGC (((((.(....).))))),60.2 °C,-46.1 kcal/mol
GCAGCTGGAAACGGTTGC (((.(.(....).).))),41.1 °C,-29.1 kcal/mol
GCAGGAGCGAAAGCTTGC (((..(((....)))))),44.2 °C,-16.5 kcal/mol
GCAGGAGGAAACTCCTAC (.(((((....))))).),37.8 °C,-15.2 kcal/mol
GCAGGAGGAAACTCTTGC (((.(((....))).))),46.7 °C,-34.8 kcal/mol
GCAGGCCGAAAGGCTTGC (((.(((....))).))),69.1 °C,-29.2 kcal/mol
GCAGGCGAAAGCCATGC ((((((....))).))),61 °C,-19.9 kcal/mol
GCAGGCGAAAGCCGCTGC ((((((....)))..))),68 °C,-14.8 kcal/mol

Sequence,Tm [1],folding enthalpy [2]
GCAGGCGAAAGCCTTTGC ((((((....)))..))),41 °C,-11 kcal/mol
GCAGGGCGAAAGCCTTGC (((.(((....))).))),61.2 °C,-40.3 kcal/mol
GCAGGGCGAAAGCTATGC (((..((....))..))),54.1 °C,-20.4 kcal/mol
GCAGGGCGAAAGCTCCGC ((.(.((....)).).)),49.5 °C,-17.6 kcal/mol
GCAGGGCGAAAGCTGTGC (((..((....))..))),52.2 °C,-21.7 kcal/mol
GCAGGTCGAAAGACATGC (((.(((....))).))),64.2 °C,-40.4 kcal/mol
GCAGGTCGAAAGACGTGC (((.(((....))).))),62.8 °C,-42.9 kcal/mol
GCAGGTTCGAAAGAATGC (((..(((....)))))),30.9 °C,-11.1 kcal/mol
GCAGTACGAAAGTAGTGC (((.(((....))).))),57.6 °C,-47 kcal/mol
GCAGTACGAAAGTATGC (((.(((....)))))),48.4 °C,-31.3 kcal/mol
GCAGTAGGAAACTGTTGC (((..((....))..))),32.2 °C,-18.3 kcal/mol
GCAGTCCCGAAAGGGTGC (((..(((....)))))),43.5 °C,-15.3 kcal/mol
GCAGTCCGAAAGGATGC (((.(((....)))))),52.3 °C,-32.1 kcal/mol
GCAGTCGAAAGACCATGC ((((((....)))..))),35.1 °C,-16.2 kcal/mol
GCAGTCGAAAGACCCTGC ((((((....)))..))),33 °C,-17.3 kcal/mol
GCAGTCGAAAGACCTGC ((((((....))).))),51.2 °C,-29.9 kcal/mol
GCAGTCGAAAGACGGTGC ((((((....)))..))),48.5 °C,-19 kcal/mol
GCAGTCGAAAGACGTGC ((((((....))).))),51.8 °C,-17.4 kcal/mol
GCAGTCGAAAGACGTTGC ((((((....)))..))),45.9 °C,-17 kcal/mol
GCAGTGCGAAAGCAACGC ((..(((....)))..)),58.7 °C,-15.1 kcal/mol
GCAGTGCGAAAGCACCGC ((.((((....)))).)),62 °C,-17.4 kcal/mol
GCAGTGCGAAAGCAGTGC (((.(((....))).))),66.4 °C,-37.9 kcal/mol
GCAGTGCGAAAGCATGGC ((..(((....)))..)),54 °C,-19.2 kcal/mol

Sequence,Tm [1],folding enthalpy [2]
GCAGTGCGAAAGCCCCGC ((.(.((....)).).)),41.1 °C,-10.3 kcal/mol
GCAGTGCGAAAGCCCGGC ((.(.((....)).).)),45 °C,-18.4 kcal/mol
GCAGTGCGAAAGCGCCGC ((.(.((....)).).)),52 °C,-17.9 kcal/mol
GCAGTGCGAAAGCTCGGC ((.(.((....)).).)),54.3 °C,-25.6 kcal/mol
GCAGTGCGAAAGCTCTGC ((((.((....)).)))),65.8 °C,-40.3 kcal/mol
GCAGTTCCGAAAGGATGC (((..(((....)))))),36.7 °C,-17.8 kcal/mol
GCAGTTCGAAAGAATTGC (((.(((....))).))),52.6 °C,-38.5 kcal/mol
GCAGTTGGAAACAATTGC (((.(((....))).))),46.9 °C,-31.2 kcal/mol
GCATAACCGAAAGGTTGC (((..(((....)))))),46.6 °C,-15.4 kcal/mol
GCATAACGAAAGTTCTGC (((.(((....))).))),45.6 °C,-35.4 kcal/mol
GCATAAGCGAAAGCTTGC (((..(((....)))))),46.3 °C,-14.7 kcal/mol
GCATAAGGAAACTTGTGC (((.(((....))).))),45.1 °C,-25.8 kcal/mol
GCATACGAAAGTAGTTGC ((((((....)))..))),33.1 °C,-17.5 kcal/mol
GCATACGAAAGTATATGC ((((((....)))..))),41.9 °C,-24.7 kcal/mol
GCATACGAAAGTATGC ((((((....)))))),67.9 °C,-35.3 kcal/mol
GCATAGAAATATGC (((((....))))),43.3 °C,-21.9 kcal/mol
GCATAGCGAAAGCAAGGC ((.(.((....)).).)),37.9 °C,-14 kcal/mol
GCATAGCGAAAGCAGTGC (((..((....))..))),53.7 °C,-17 kcal/mol
GCATAGCGAAAGCGAGGC ((.(.((....)).).)),54.4 °C,-13.3 kcal/mol
GCATAGCGAAAGCTGAGC ((..(((....)))..)),46 °C,-15.7 kcal/mol
GCATAGGGAAACCTGTGC (((.(((....))).))),50.3 °C,-33.6 kcal/mol
GCATATCGAAAGATGTGC (((.(((....))).))),55.4 °C,-36.5 kcal/mol
